Laboratory results published in ChEMBL document CHEMBL1152379, “Synthesis and evaluation of 3''- and 4''-deoxy and -fluoro analogs of the immunostimulatory glycolipid, KRN7000” (Bioorg Med Chem Lett, 2009).

Tests used:
Format in all cases: functional, cell-based
iNKT [1] = experiment: Immunostimulatory activity in iNKT hybridoma 1.2 cells expressing TCR Vbeta8.2 assessed as IL2 level by ELISA
Outline: (§1)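 Glycolipid pulsed at indicated amounts onto 1 × 10^5 A20 B lymphoma cells transfected to overexpress mouse CD1d, overnight. APCs washed, then cocultured with 2 × 10^5 Vα14 iNKT hybridoma cells (2H4 Vβ7, 1.2 Vβ8.2, 1.4 Vβ10) overnight. Supernatant IL-2 measured by ELISA as TCR-recognition readout. Dose-response curves, representative of three similar experiments.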

iNKT [2] = experiment: Immunostimulatory activity in iNKT hybridoma 2H4 cells expressing TCR Vbeta7 assessed as IL2 level by ELISA; outline: as §1
iNKT [3] = experiment: Immunostimulatory activity in iNKT hybridoma 1.4 cells expressing TCR Vbeta10 assessed as IL2 level by ELISA; outline: as §1

| Compound | Activity (iNKT [1]) | Activity (iNKT [2]) | Activity (iNKT [3]) |
| --- | --- | --- | --- |
| CCCCCCCCCCCCCCCCCCCCCCCCCC(=O)N[C@@H](CO[C@H]1O[C@H](CO)[C@H](O)[C@H](F)[C@H]1O)[C@H](O)CCCCCCCCCCCCCCC | Dose-dependent effect | Dose-dependent effect |  |
| CCCCCCCCCCCCCCCCCCCCCCCCCC(=O)N[C@@H](CO[C@H]1O[C@H](CO)[C@H](O)C[C@H]1O)[C@H](O)CCCCCCCCCCCCCCC | Dose-dependent effect | Dose-dependent effect |  |
| CCCCCCCCCCCCCCCCCCCCCCCCCC(=O)N[C@@H](CO[C@H]1O[C@H](CO)[C@H](F)[C@H](O)[C@H]1O)[C@H](O)CCCCCCCCCCCCCCC | Dose-dependent effect | Dose-dependent effect | Dose-dependent effect |
| CCCCCCCCCCCCCCCCCCCCCCCCCC(=O)N[C@@H](CO[C@H]1O[C@H](CO)[C@H](O)[C@H](O)[C@H]1O)[C@H](O)[C@H](O)CCCCCCCCCCCCCC | Dose-dependent effect | Dose-dependent effect | Dose-dependent effect |
| CCCCCCCCCCCCCCCCCCCCCCCCCC(=O)N[C@@H](CO[C@H]1O[C@H](CO)C[C@H](O)[C@H]1O)[C@H](O)CCCCCCCCCCCCCCC | Dose-dependent effect | Dose-dependent effect |  |
| CCCCCCCCCCCCCCCCCCCCCCCCCC(=O)N[C@@H](CO[C@H]1O[C@H](CO)[C@H](O)[C@H](O)[C@H]1O)[C@H](O)CCCCCCCCCCCCCCC | Dose-dependent effect | Dose-dependent effect | Dose-dependent effect |
